Drawing on BindingDB's records for doi:10.1016/j.bmc.2009.06.008 (University of Leipzig, 2009), this text covers IC50 for twelve compounds.

SMILES strings stand for the structures. pIC50: −log10 of the molar value.

The assay deals with Sonic hedgehog protein (Mus musculus, UniProt Q62226). Briefly: Inhibition of SHH in mouse Shh-Light2 cells after 48 hrs by Gli1 reporter gene assay in presence of SAG. The method, boiled down: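 Shh-Light II cells co-treated with the Hh activator SAG and inhibitor for 48 h. Cells washed with PBS and lysed, then firefly and constitutive Renilla luminescence read by dual-luciferase assay. IC50 from firefly/Renilla RLU/s plotted against concentration, Hill-slope non-linear regression. Highest concentration 5000 nM. 2–4 independent experiments, each in technical triplicate.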
As a reminder, the pIC50 is the negative decadic logarithm of the IC50, by convention in mol/L. As for `CC1=C2C[C@H]3[C@@H](CC=C4C[C@@H](O)CC[C@@]43C)[C@@H]2CC[C@]12O[C@@H]1C[C@H](C)CN[C@H]1[C@H]2C`, the pIC50 is 5.88.

As to `COc1ccccc1C(=O)Nc1ccc(Cl)c(-c2nc3ccccc3[nH]2)c1` [N-(3-(1H-Benzo[d]imidazol-2-yl)-4-chlorophenyl)-2-methoxybenzamide], the pIC50 is 6.06.

As to `CCOc1cc(C(=O)Nc2ccc(Cl)c(-c3nc4ccccc4[nH]3)c2)cc(OCC)c1OCC` [N-(3-(1H-Benzo[d]imidazol-2-yl)-4-chlorophenyl)-3,4,5-triethoxybenzamide], the pIC50 is 7.01.

With `COc1cc(C(=O)Nc2ccc(Cl)c(-c3nc4ccccc4[nH]3)c2)cc(OC)c1OC` [N-(3-(1H-Benzo[d]imidazol-2-yl)-4-chlorophenyl)-3,4,5-trimethoxybenzamide], the pIC50 is 7.10.

Regarding `O=C(Nc1ccc(Cl)c(-c2nc3ccccc3[nH]2)c1)c1cccc(C(F)(F)F)c1` [N-(3-(1H-Benzo[d]imidazol-2-yl)-4-chlorophenyl)-3-(trifluoromethyl)benzamide], the pIC50 was 6.92.

Take `CN(C)c1ccc(C(=O)Nc2ccc(Cl)c(-c3nc4ccccc4[nH]3)c2)cc1` [N-(3-(1H-Benzo[d]imidazol-2-yl)-4-chlorophenyl)-4-(dimethylamino)benzamide]: the pIC50 was 6.72.

In the case of `O=C(Nc1ccc(Cl)c(-c2nc3ccccc3[nH]2)c1)c1ccc(Cl)cc1` [N-(3-(1H-Benzo[d]imidazol-2-yl)-4-chlorophenyl)-4-chlorobenzamide], the pIC50 was 6.65.

Regarding `N#Cc1ccc(C(=O)Nc2ccc(Cl)c(-c3nc4ccccc4[nH]3)c2)cc1` [N-(3-(1H-Benzo[d]imidazol-2-yl)-4-chlorophenyl)-4-cyanobenzamide], the pIC50 is 6.73.

For `O=C(Nc1ccc(Cl)c(-c2nc3ccccc3[nH]2)c1)c1ccc(F)cc1` [N-(3-(1H-Benzo[d]imidazol-2-yl)-4-chlorophenyl)-4-fluorobenzamide], the pIC50 is 6.60.

Regarding `COc1ccc(C(=O)Nc2ccc(Cl)c(-c3nc4ccccc4[nH]3)c2)cc1` [N-(3-(1H-Benzo[d]imidazol-2-yl)-4-chlorophenyl)-4-methoxybenzamide], the pIC50 is 6.93.

For `O=C(Nc1ccc(Cl)c(-c2nc3ccccc3[nH]2)c1)c1ccccc1` [N-(3-(1H-Benzo[d]imidazol-2-yl)-4-chlorophenyl)-benzamide], the pIC50 is 6.79.

Take `CCOc1cc(C(=O)Nc2cccc(-c3nc4ccccc4[nH]3)c2)cc(OCC)c1OCC` [N-(3-(1H-Benzo[d]imidazol-2-yl)phenyl)-3,4,5-triethoxybenzamide]: the pIC50 was 5.88.
